Consider five molecules from ChEMBL document CHEMBL1152458, “Voriconazole inhibits melanization in Cryptococcus neoformans” (2007).

The structures appear in SMILES notation. In brackets after ≈: the same amount, converted by molar mass. Activity calls are given as the source filed them. Some results are limits rather than exact numbers.

Assay [1] deals with Cryptococcus neoformans. Description: Antifungal activity against Cryptococcus neoformans ATCC 24067 after 72 hrs by NCCLS M27A method. The settings on record: ATCC 24067, 72 h. Type of assay: functional.
Assay [2] concerns Cryptococcus neoformans. Description: Inhibition of melanin formation in Cryptococcus neoformans ATCC 24067 at =<0.5 times MIC after 10 days by plating assay. Type of assay: functional, organism-based. An outline of the steps: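 Strain 24067 yeast grown on minimal-medium agar plates containing 1 mM L-dopa, with or without drug, 10 days at 30°C. Read-out was visual dark pigmentation of colonies and of surrounding agar from secreted laccase. Plates run in triplicate, experiment performed twice.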

For assay [3], the system named is Cryptococcus neoformans. Description: Inhibition of melanin formation in Cryptococcus neoformans ATCC 24067 at 0.5 times MIC coincubated with L-dopa for 7 days by dry-weight measurement. Type of assay: functional. More on the design: scale not given: the % may be the effect or the level left. An outline of the steps:
(§1)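 5 x 10^4 yeasts grown in 50 ml minimal medium + 1 mM L-dopa ± drug (0.25 or 0.5 MIC) at 30°C, 150 rpm, for 7 days. Melanin "ghosts" were isolated by cell-wall lysing enzymes (10 mg/ml, overnight 30°C), proteinase K (1 mg/ml, SDS buffer pH 7.8, 37°C overnight) and boiling 6 M HCl for 1 h. They were then lyophilized and weighed.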

Assay [4] concerns Cryptococcus neoformans. Description: Inhibition of melanin formation in Cryptococcus neoformans ATCC 24067 at 0.25 times MIC coincubated with L-dopa for 7 days by dry-weight measurement. Type of assay: functional. On the set-up: scale not given: the % may be the effect or the level left. The procedure, abridged: as §1
Assay [5] relates to Cryptococcus neoformans. Description: Reduction in LAC1 gene expression in Cryptococcus neoformans ATCC 24067 at 0.25 to 0.5 times MIC after 7 days by qRT-PCR relative to control. Type of assay: functional. The procedure, abridged: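 Cells grown 7 days at 30°C on foil-covered minimal-medium agar + 1 mM L-dopa ± drug (0.25 or 0.5 MIC). Total RNA was DNase-treated and reverse transcribed, then LAC1 was measured by real-time PCR (40 cycles, 55°C annealing) with melting curve. Expression was normalized to ACT1 using the threshold-cycle method.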
(In qPCR the cycle at which signal appears reflects the starting amount.)

The subject of assay [6] is Cryptococcus neoformans. Put plainly: Increase in phagocytosis of Cryptococcus neoformans ATCC 24067 by mouse J774.16 cells at 0.25 to 0.5 times MIC. Type of assay: functional, organism-based. The procedure, abridged: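 Yeasts (5 x 10^4 in 25 ml minimal medium + 1 mM L-dopa, 0.25 or 0.5 MIC drug, 30°C, 150 rpm) sampled on days 3, 5 and 7. They were PBS-washed and added 1:1 to J774.16 macrophages with 10 µg/ml mAb 18B7 for 2 h at 37°C. Monolayers were washed, methanol-fixed and Giemsa-stained. Index is internalized yeasts per macrophage, from 3 wells × 3 fields (~100 macrophages each) at x400.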

Assay [7] relates to Toxicodendron vernicifluum. Put plainly: Inhibition of Rhus vernificera recombinant laccase-mediated ABTS oxidation. An outline of the steps:
(§2)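 Commercial Rhus vernificera laccase incubated with voriconazole, varying concentrations of either enzyme or drug, in PBS. ABTS 1 mM final, 30°C for 2 h, with absorbance read at 420 nm.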

Assay [8] relates to Toxicodendron vernicifluum. Put plainly: Inhibition of recombinant Rhus vernificera laccase-mediated ABTS oxidation measured as inhibition activity with respect to decrease in enzyme concentration from 1 to 0.001 U/mL at 1 ug/ml. An outline of the steps: as §2
The subject of assay [9] is Cryptococcus neoformans. Put plainly: Antifungal activity against Cryptococcus neoformans ATCC 24067 assessed as effect on growth rate at 0.25 to 0.5 times MIC. Type of assay: functional, organism-based. An outline of the steps:
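C. neoformans 24067 grown at 30°C in minimal medium with L-dopa, with drug at several sub-MIC levels up to 0.5 MIC. Inoculum was 5 x 10^4 cells in 50 ml per concentration, with growth followed over time.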

In assay [10] the test system is Toxicodendron vernicifluum. Description: Inhibition of cytoplasmic extract of recombinant Rhus vernificera laccase-mediated ABTS oxidation at 0.5 times MIC after 2 hrs. The procedure, abridged:
(§3)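 Yeasts grown 72 h at 30°C in asparagine medium with glucose, then 36 h without glucose. Intact cells were used at 1 x 10^8/ml in PBS ± voriconazole. Alternatively, bead-beaten cytoplasmic extracts in 0.1 M Na2HPO4 with protease inhibitor were used. ABTS 1 mM final, 30°C for 2 h; cells removed and A420 read against a no-ABTS baseline. Rhus laccase (1 U/ml) served as positive control. Run twice.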

Assay [11] relates to Cryptococcus neoformans. Description: Inhibition of intact recombinant Cryptococcus neoformans ATCC 24067 laccase-mediated ABTS oxidation at 0.5 times MIC after 2 hrs. The procedure, abridged: as §3

In general, MIC refers to the lowest concentration that inhibits growth of the organism.

As to `C[C@@H]1[C@H](O)[C@@H](C)/C=C/C=C/C=C/C=C/C=C/C=C/C=C/[C@H](O[C@@H]2O[C@H](C)[C@@H](O)[C@H](N)[C@@H]2O)C[C@@H]2O[C@](O)(C[C@@H](O)C[C@@H](O)[C@H](O)CC[C@@H](O)C[C@@H](O)CC(=O)O[C@H]1C)C[C@H](O)[C@H]2C(=O)O` [AMPHOTERICIN B], the MIC in [1] was determined as 0.125 µg/mL (≈ 0.135 µM). Moreover, in [2], the result was inactive.
`CC[C@H](C)C[C@H](C)CCCCCCCCC(=O)N[C@H]1C[C@@H](O)[C@@H](NCCN)NC(=O)[C@@H]2[C@@H](O)CCN2C(=O)[C@H]([C@H](O)CCN)NC(=O)[C@H]([C@H](O)[C@@H](O)c2ccc(O)cc2)NC(=O)[C@@H]2C[C@@H](O)CN2C(=O)[C@H]([C@@H](C)O)NC1=O` [CASPOFUNGIN] registered a minimum inhibitory concentration (MIC) in [1] of 8 µg/mL (≈ 7.32 µM).
In the case of `OC(Cn1cncn1)(Cn1cncn1)c1ccc(F)cc1F` [FLUCONAZOLE], in assay [1], the minimum inhibitory concentration (MIC) is 1 µg/mL (≈ 3.27 µM). Besides, the Activity in assay [3] stood at 17.3%; in assay [4] it was 2.7%. For the same molecule, the result in assay [5] was inactive.
Turning to `CCC(C)n1ncn(-c2ccc(N3CCN(c4ccc(OCC5COC(Cn6cncn6)(c6ccc(Cl)cc6Cl)O5)cc4)CC3)cc2)c1=O` (stereo not drawn) [ITRACONAZOLE], in [1], the MIC is less than 0.625 µg/mL.
Take `C[C@@H](c1ncncc1F)[C@](O)(Cn1cncn1)c1ccc(F)cc1F` [VORICONAZOLE]: the result in [6], in assay [8], in assay [10] and in assay [11] was Active. Besides, inhibition of growth in assay [1] (MIC) required 0.015 µg/mL (≈ 0.0429 µM). Moreover, the Activity result in assay [7] was “Dose-dependent effect”; in assay [3], 94.5%; in assay [4], 82.1%; in assay [5], 40%. Also, in assay [9], the result was inactive.
